The test system of one series is rhinovirus A2. In words: Antiviral activity against wild type Rhinovirus-A02 infected in HeLa cells assessed as reduction in virus-induced cytopathic effect incubated for 3 days by MTS/PMS assay. Type of series: functional, cell-based. As to conditions: Rhinovirus A, 72 h. On the technique in general: Cytopathic effects are the visible damage that an infection or toxin causes in cultured cells.

In a further series the test system is rhinovirus B14. In words: Antiviral activity against wild type Human rhinovirus B14 infected in HeLa cells assessed as reduction in virus-induced cytopathic effect incubated for 3 days by MTS/PMS assay. Type of series: functional, organism-based. Conditions: Rhinovirus B, 72 h.
Series [1] is described as follows: Inhibition of Human enterovirus 71 3C-like protease expressed in Escherichia coli BL21 (DE3) cells using Dacyl-KTSAVLQSGFRKMEEdans as fluorogenic substrate incubated for 10 mins by FRET assay. More on the design: species or system Enterovirus A71. In a few lines: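 EV71 3Cpro expressed with N-terminal His-SUMO2 tag, tag cut by SENP2, then purified on Ni-NTA, Q-Sepharose and Superdex200. Enzyme at 5 μM final, preincubated 10 min with serial compound dilutions in 25 mM Tris pH 8.0, 150 mM NaCl, 10% glycerol. Fluorescence read at ex 340/em 490 nm. IC50 (mean ± SD, ≥3 experiments) by nonlinear regression.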

The test system of another series is Enterovirus A71. The series is described as follows: Antiviral activity against Human enterovirus 71 BrCr infected in human RD cells assessed as reduction in virus-induced cytopathic effect incubated for 4 days by MTS/PMS assay. As to conditions: Enterovirus A, 96 h. Type of series: functional, organism-based. Summed up: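 RD cells (2.5 × 10^4/well) adhered overnight, then infected with EV71 BrCr and given serial compound dilutions. Incubated 4 days, until full CPE in virus controls. Viability by MTS/PMS, absorbance at 498 nm after 1–2 h at 37 °C. Normalised to infected and uninfected untreated controls; EC50 by curve fitting.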

A short description of series [2]: Cytotoxicity against human RD cells assessed as reduction in cell viability measured after 4 days by MTS/PMS assay. Type of series: toxicity, cell-based. As to conditions: time 4 day.
The subject of another series is enterovirus D68. The series is described as follows: Antiviral activity against Human enterovirus 68 infected in HeLa cells assessed as reduction in virus-induced cytopathic effect incubated for 4 days by MTS/PMS assay. As to conditions: Enterovirus D, 96 h. Type of series: functional, organism-based.
In another series the test system is Coxsackievirus A21. In words: Antiviral activity against Human coxsackievirus A21 infected in HeLa cells assessed as reduction in virus-induced cytopathic effect incubated for 3 days by MTS/PMS assay. Type of series: functional, organism-based. Conditions: Enterovirus C, 72 h.
A further series has as its system Coxsackievirus B3. In words: Antiviral activity against Human coxsackievirus B3 infected in Vero cells assessed as reduction in plaque formation treated 2 hrs post viral infection and measured 3 to 4 days post-infection by Giemsa staining based plaque reduction assay. Conditions: Enterovirus B. Type of series: functional, organism-based. Background: Plaque reduction counts the foci of infection that form in a cell layer.

Series [3] in a line: Inhibition of SARS-CoV2 3C-like protease expressed in Escherichia coli BL21 (DE3) cells using Mca-AVLQSGFR-Lys(Dnp)-Lys-NH2 as fluorogenic substrate incubated for 10 mins by FRET assay. More on the design: species or system Severe acute respiratory syndrome coronavirus 2.
A further series has as its system SARS-CoV-2. The series is described as follows: Antiviral activity against SARS Cov-2 infected in Vero E6 cells assessed as reduction in viral RNA replication measured 24 hrs post infection by qRT-PCR analysis. Type of series: functional, organism-based. As to conditions: Severe acute respiratory syndrome coronavirus 2, Vero C1008, 24 h. (Real-time PCR tracks product formation cycle by cycle.)

The nature of series [4]: Cytotoxicity against African green monkey Vero E6 cells assessed as reduction in cell viability incubated for 24 hrs by CCK8 assay. Type of series: toxicity, cell-based, Vero C1008. As to conditions: chlorocebus sabaeus. In a few lines:
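Vero E6 cells (2 × 10^4/well) exposed to graded compound concentrations for 24 h. Relative surviving cell number measured by CCK-8.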

pEC50, pIC50: −log10 of the molar value.

For the molecule `COC(=O)/C=C/[C@H](C[C@@H]1CCNC1=O)NC(=O)[C@H](Cc1ccccc1)NC(=O)/C=C/c1ccccc1`, the pEC50 (commonly −log10 of the EC50, conventionally taken in molar units) in the series on rhinovirus A2 is 5.77; in the series with rhinovirus B14, 5.78; with Enterovirus A71, 5.92; in the series with enterovirus D68 it was 7.00; in the series with Coxsackievirus A21 it was 5.44; with Coxsackievirus B3, 4.11. In addition, the pIC50 – broadly, the negative decadic logarithm of the IC50, by convention in mol/L – in series [1] is 5.76. The CC50 (as a rule, the concentration giving 50% cytotoxicity) at 96 h in series [2] is over 100 µM.
In series [1], `O=C[C@H](C[C@@H]1CCNC1=O)NC(=O)[C@H](Cc1ccccc1)NC(=O)c1ccc2[nH]ccc2c1` gave a pIC50 of 5.42. Also, the negative-log EC50 (pEC50) in the series on Enterovirus A71 is 6.16. Further, in series [2], the CC50 at 96 h was over 100 µM.
The like results for `CC(C)[C@H](NC(=O)c1ccc2c(c1)OCCO2)C(=O)N[C@@H](Cc1ccccc1)C(=O)N[C@H](C=O)C[C@@H]1CCNC1=O` were, in that order, 5.39, 6.36 and over 100 µM.
Regarding `O=C[C@H](C[C@@H]1CCNC1=O)NC(=O)[C@H](Cc1ccccc1)NC(=O)c1cc2ccccc2o1`, the negative logarithm of the IC50 (pIC50) in series [1] was 5.61; in series [3], 7.10. Also, the pEC50 is 7.03 in the series with Enterovirus A71 and 6.31 in the series with SARS-CoV-2. Moreover, the CC50 at 96 h in series [2] is over 100 µM. Also, the 50% cytotoxic concentration (CC50) at 24 h in series [4] was over 1000 µM.
On to `O=C[C@H](C[C@@H]1CCNC1=O)NC(=O)[C@H](Cc1ccccc1)NC(=O)c1ccc2ccc(Br)cc2n1`, for which the pIC50 is 5.49 in series [1] and 6.62 in series [3]. Also, the pEC50 in the series with Enterovirus A71 was 7.03; with SARS-CoV-2, 6.46. Moreover, the cytotoxic concentration (CC50) at 96 h in [2] came out at 46.2 µM. The CC50 at 24 h in [4] was found to be 823 µM.
For `O=C[C@H](C[C@@H]1CCNC1=O)NC(=O)[C@H](Cc1ccccc1)NC(=O)c1cccc2c1OCCO2`, the pIC50 in series [1] was 5.52; in [3], 7.01. Also, the negative logarithm of the EC50 (pEC50) in the series with Enterovirus A71 is 6.11; in the series with SARS-CoV-2 it was 5.09. The 50% cytotoxic concentration (CC50) at 96 h in [2] was over 100 µM. Further, the CC50 at 24 h in [4] was over 1000 µM.
In turn, `O=C(/C=C/c1ccccc1)N[C@@H](Cc1ccccc1)C(=O)N[C@H](/C=C/C(=O)OCc1ccccc1)C[C@@H]1CCNC1=O` gave a pIC50 in series [1] of 5.69. In addition, the pEC50 in the series on Enterovirus A71 is 5.51. In series [2], the cytotoxic concentration (CC50) at 96 h is over 100 µM.
The like results for `O=C[C@H](C[C@@H]1CCNC1=O)NC(=O)[C@H](Cc1ccccc1)NC(=O)c1ccc2c(c1)OCCO2` were, in that order, 5.66, 6.52 and over 100 µM.
As to `Cc1nc2ccccc2nc1C(=O)N[C@@H](Cc1ccccc1)C(=O)N[C@H](C=O)C[C@@H]1CCNC1=O`, the negative-log IC50 (pIC50) was 5.52 in [1] and 7.19 in [3]. Further, the pEC50 in the series with Enterovirus A71 is 6.43; in the series on SARS-CoV-2, 6.36. Also, in [2], the CC50 at 96 h was over 100 µM. Further, the 50% cytotoxic concentration (CC50) at 24 h in [4] came to 603 µM.
The molecule `CCOC(=O)/C=C/[C@H](C[C@@H]1CCNC1=O)NC(=O)[C@H](Cc1ccc(F)cc1)NC(=O)[C@@H](NC(=O)c1cc(C)on1)C(C)C` gave a negative-log IC50 (pIC50) in series [1] of 5.72. In addition, in the series on Enterovirus A71, the pEC50 was 7.96. Moreover, the cytotoxic concentration (CC50) at 96 h in series [2] was over 100 µM.
As to `O=C[C@H](C[C@@H]1CCNC1=O)NC(=O)[C@H](Cc1ccccc1)NC(=O)c1ccc2occc2c1`, the figures for the pIC50 in series [1] and in series [3] were 5.63 and 7.23, respectively. Also, the pEC50 with Enterovirus A71 is 6.54; with SARS-CoV-2, 6.12. Further, in series [2], the 50% cytotoxic concentration (CC50) at 96 h is over 100 µM. In addition, the CC50 at 24 h in series [4] is over 1000 µM.
`CC(C)[C@H](NC(=O)c1cc2ccccc2o1)C(=O)N[C@@H](Cc1ccccc1)C(=O)N[C@H](C=O)C[C@@H]1CCNC1=O`: the pIC50 was 5.61 in series [1] and 7.17 in [3]. The pEC50 in the series with Enterovirus A71 is 7.02; in the series with SARS-CoV-2, 5.25. The CC50 at 96 h in series [2] is over 100 µM. Also, the CC50 at 24 h in [4] is over 1000 µM.
Molecule `O=C[C@H](C[C@@H]1CCNC1=O)NC(=O)[C@H](Cc1ccccc1)NC(=O)c1cncc(F)c1` showed a pIC50 in series [1] of 5.69. For the same molecule, the pEC50 with Enterovirus A71 is 6.33. Further, the cytotoxic concentration (CC50) at 96 h in [2] was over 100 µM.
The like results for `Cc1cc(C(=O)N[C@@H](Cc2ccccc2)C(=O)N[C@H](C=O)C[C@@H]2CCNC2=O)no1` were, in that order, 5.68, 6.49 and over 100 µM.
The like results for `O=C[C@H](C[C@@H]1CCNC1=O)NC(=O)[C@H](Cc1ccccc1)NC(=O)c1cnc2ccccc2n1` were, in that order, 5.44, 6.85 and over 100 µM.
Take `O=C[C@H](C[C@@H]1CCNC1=O)NC(=O)[C@H](Cc1ccccc1)NC(=O)c1ccc2ccccc2n1`: the pIC50 in series [1] is 4.89; in [3], 6.85. The pEC50 with Enterovirus A71 was 6.92; in the series on SARS-CoV-2, 6.37. Also, in series [2], the CC50 at 96 h is over 100 µM. The CC50 at 24 h in [4] was 627 µM.
Regarding `O=C[C@H](C[C@@H]1CCNC1=O)NC(=O)[C@H](Cc1ccccc1)NC(=O)C1=Cc2cc(Cl)ccc2OC1`, the negative-log IC50 (pIC50) was 5.36 in series [1] and 6.92 in series [3]. Further, the pEC50 is 7.15 in the series on Enterovirus A71 and 6.60 with SARS-CoV-2. Besides, the 50% cytotoxic concentration (CC50) at 96 h in series [2] came to 16.4 µM. The half-maximal cytotoxic concentration (CC50) at 24 h in series [4] was 299 µM.
For `Cc1cc(C(=O)N[C@H](C(=O)N[C@@H](Cc2ccccc2)C(=O)N[C@H](C=O)C[C@@H]2CCNC2=O)C(C)C)no1`, the negative logarithm of the IC50 (pIC50) in [1] was 5.17; in [3], 7.17. Moreover, the pEC50 with Enterovirus A71 is 7.05; in the series on SARS-CoV-2 it was under 5.70. Besides, the CC50 at 96 h in series [2] is over 100 µM. In series [4], the CC50 at 24 h is over 1000 µM.
In the case of `O=C[C@H](C[C@@H]1CCNC1=O)NC(=O)[C@H](Cc1ccccc1)NC(=O)c1ccc2c(c1)OCO2`, the negative-log IC50 (pIC50) in series [1] was 5.83; in [3], 7.11. The pEC50 in the series with Enterovirus A71 was 6.66; in the series on SARS-CoV-2 it was 5.87. Further, in [2], the half-maximal cytotoxic concentration (CC50) at 96 h was over 100 µM. Further, the CC50 at 24 h in series [4] is over 1000 µM.
For the molecule `O=C[C@H](C[C@@H]1CCNC1=O)NC(=O)[C@H](Cc1ccccc1)NC(=O)c1cn2cc(Br)ccc2n1`, the negative-log IC50 (pIC50) in series [1] was 5.79. For the same molecule, in the series on Enterovirus A71, the negative logarithm of the EC50 (pEC50) is 6.44. Further, in [2], the 50% cytotoxic concentration (CC50) at 96 h is over 100 µM.
For the molecule `CC(C)[C@H](NC(=O)c1cc2ccccc2[nH]1)C(=O)N[C@@H](Cc1ccccc1)C(=O)N[C@H](C=O)C[C@@H]1CCNC1=O`, the pEC50 was 5.99 in the series with rhinovirus A2; 6.01 in the series on rhinovirus B14; 6.92 in the series with Enterovirus A71; 6.59 in the series on enterovirus D68; 6.29 in the series on Coxsackievirus A21; 5.04 in the series on Coxsackievirus B3. Further, the pEC50 in the series on SARS-CoV-2 was 5.37. For the same molecule, the pIC50 was 5.38 in [1] and 7.17 in series [3]. Also, in series [2], the CC50 at 96 h was 72.5 µM. Besides, the CC50 at 24 h in [4] was over 1000 µM.
In the case of `O=C[C@H](C[C@@H]1CCNC1=O)NC(=O)[C@H](Cc1ccccc1)NC(=O)/C=C/c1ccccc1`, the negative logarithm of the EC50 (pEC50) was 5.18 in the series on rhinovirus A2; 5.92 in the series with rhinovirus B14; 7.00 in the series with Enterovirus A71; 7.10 in the series on enterovirus D68; 5.76 in the series on Coxsackievirus A21; 4.80 with Coxsackievirus B3. Further, the pIC50 in series [1] was 5.34. In [2], the CC50 at 96 h is over 100 µM.
